ChEMBL document CHEMBL1649472, “Soft-tissue penetration of ceftobiprole in healthy volunteers determined by in vivo microdialysis” (Antimicrob Agents Chemother, 2009)
In brackets after ≈: the same amount, converted by molar mass. One block for each compound: values may come before it.

Experiments:
[1] = AUC in plasma of healthy human at 400 mg, po by microdialysis; format: ADME, organism-based
[2] = AUC in plasma of healthy human at 500 mg, po administered at tablet formulation with maximum release by microdialysis; format: ADME, organism-based
[3] = AUC in plasma of healthy human at 750 mg. po administered at tablet formulation with maximum release by microdialysis; format: ADME, organism-based
[4] = AUC in plasma of healthy human at 500 mg, po administered at tablet formulation with immediate release by microdialysis; format: ADME, organism-based
[5] = AUC (0 to infinity) in plasma of healthy human at […] up to 12 hrs; format: ADME; set-up: time infinity
Method in brief: (§1)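 Twelve healthy volunteers received a single 500 mg dose as a 2-h i.v. infusion. K2EDTA blood was drawn from the opposite arm from predose to 24 h over 13 timepoints. Plasma was precipitated with acetonitrile/formic acid and perchloric acid. Protein binding was measured by ultrafiltration at 2 and 12 h, and free levels were derived per subject. Analysis was noncompartmental: linear-trapezoidal AUC, with λz from terminal-phase regression.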

[6] = Volume of distribution at steady state in plasma of healthy human at […] […]; format: ADME, organism-based; conditions: read-out: Vdss; method in brief: as §1
Staphylococcus aureus = test: Antibacterial activity against methicillin-resistant Staphylococcus aureus; format: functional
Streptococcus pneumoniae = test: Antibacterial activity against penicillin-resistant Streptococcus pneumoniae; format: functional
[7] = Cmax in adipose tissue of healthy human at 200 mg/l administered via microdialysis probe up to 12 hrs; format: ADME, organism-based
Method in brief: (§2)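 Twelve healthy volunteers were given a single 500 mg dose as a 2-h i.v. infusion. Microdialysis probes in skeletal muscle and s.c. adipose tissue were perfused with lactated Ringer's at 1.5 μl/min. Each probe was calibrated by retrodialysis with drug at 200 mg/liter, followed by a 4-h washout. Dialysate was collected every 20 min to 12 h, then at 16 and 24 h, and assayed by HPLC-UV. Values were recovery-corrected and analysed noncompartmentally.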

[8] = Half life in adipose tissue of healthy human at 200 mg/l administered via microdialysis probe up to 12 hrs; format: ADME, tissue-based; method in brief: as §2
[9] = AUClast in adipose tissue of healthy human at 200 mg/l administered via microdialysis probe up to 12 hrs; format: ADME; set-up: time < 12 hr; method in brief: as §2
[10] = AUC (0 to infinity) in adipose tissue of healthy human at 200 mg/l administered via microdialysis probe up to 12 hrs; format: ADME; set-up: time infinity; method in brief: as §2
[11] = Cmax in muscle of healthy human at 200 mg/l administered via microdialysis probe up to 12 hrs; format: ADME, organism-based, Muscle tissue; method in brief: as §2
[12] = Half life in muscle of healthy human at 200 mg/l administered via microdialysis probe up to 12 hrs; format: ADME, tissue-based, Muscle tissue; method in brief: as §2
[13] = AUClast in muscle of healthy human at 200 mg/l administered via microdialysis probe up to 12 hrs; format: ADME, tissue-based, Muscle tissue; set-up: time < 12 hr; method in brief: as §2
[14] = AUC (0 to infinity) in muscle of healthy human at 200 mg/l administered via microdialysis probe up to 12 hrs; format: ADME, tissue-based, Muscle tissue; set-up: time infinity; method in brief: as §2
[15] = Ratio of AUC in adipose tissue to fAUC in plasma of healthy human at 200 mg/l administered via microdialysis probe up to 12 hrs; format: ADME; conditions: other
[16] = fT>MIC in adipose tissue of healthy human at 500 mg, iv by microdialysis
[17] = fT>MIC in skeletal muscle of healthy human at 500 mg, iv by microdialysis

- AUC [1]: 25600 ng·h/mL
SMILES: C=CC1=C(C(=O)O)N2C(=O)[C@@H](NC(=O)/C(=N\OCC(=O)O)c3csc(N)n3)[C@H]2SC1 [CEFIXIME]

- AUC [1]: 22400 ng·h/mL
SMILES: COCC1=C(C(=O)O)N2C(=O)[C@@H](NC(=O)/C(=N\OC)c3csc(N)n3)[C@H]2SC1 [CEFPODOXIME]

- AUC [2]: 13700 ng·h/mL
- AUC [3]: 22100 ng·h/mL
- AUC [4]: 17600 ng·h/mL
SMILES: N[C@@H](C(=O)N[C@@H]1C(=O)N2C(C(=O)O)=C(Cl)CS[C@H]12)c1ccccc1 [CEFACLOR ANHYDROUS]

SMILES: Nc1nc(/C(=N/O)C(=O)N[C@@H]2C(=O)N3C(C(=O)O)=C(/C=C4\CCN([C@@H]5CCNC5)C4=O)CS[C@H]23)ns1 [CEFTOBIPROLE]
- AUC(0-inf) [5]: 98000 ng·h/mL
- Vd [6]: 14.6 L
- MIC90 (Staphylococcus aureus): 2 µg/mL (≈ 3.74 µM)
- MIC90 (Streptococcus pneumoniae): 2 µg/mL (≈ 3.74 µM)
- Cmax [7]: 9610 ng/mL
- half-life [8]: 2.56 h
- AUC(0-t) at 12 h [9]: 34300 ng·h/mL
- AUC(0-inf) [10]: 36500 ng·h/mL
- Cmax [11]: 14000 ng/mL
- half-life [12]: 2.61 h
- AUC(0-t) at 12 h [13]: 50600 ng·h/mL
- AUC(0-inf) [14]: 53200 ng·h/mL
- Ratio AUC [15]: 0.49
- Efficacy [16]: 35.1%
- Efficacy [17]: 53.6%
